Columns and labels:
Vaccinia virus = assay: Antiviral activity against Vaccinia virus Elstree-Lister ATCC VR-1549 infected in african green monkey Vero-76 cells assessed as reduction in viral plaque after 3 days by crystal violet staining; type: functional, organism-based; conditions: Orthopoxvirus vaccinia, Elstree-Lister ATCC VR-1549, Vero 76, 72 h
[1] = Antiviral activity against BVDV1 NADL ATCC VR-534 infected in MDBK cells assessed as inhibition of virus-induced cytopathogenicity after 3 to 4 days by MTT assay; type: functional, cell-based, Bovine viral diarrhea virus 1-NADL; conditions: Bovine viral diarrhea virus isolates and strains, ATCC VR-534, MDBK
Method in brief: (§1)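 BHK (5×10^4/well) or MDBK (3×10^4/well) cells grown to confluent monolayers overnight, infected at m.o.i. 0.01 in maintenance MEM-Earl with 0.5% inactivated FBS. Serially diluted compounds added after 1 h. Viability read by MTT after 3–4 days at 37 °C. Values are expressed as % of untreated controls, and EC50 is derived by linear regression. Duplicate samples.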

[2] = Cytotoxicity against MDBK cells after 48 to 96 hrs by MTT assay; type: cell-based, Bos taurus; conditions: cattle
Method in brief: (§2)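 Mock-infected MDBK (6×10^5 cells/mL, MEM-E with 10% horse serum) or BHK (1×10^6 cells/mL, MEM-E with 10% FBS) cells incubated with serial compound dilutions at 37 °C and 5% CO2. Viability measured by MTT after 48–96 h. CC50 by linear regression against untreated controls.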

[3] = Cytotoxicity against BHK21 cells by MTT assay; type: cell-based, Mesocricetus auratus; conditions: hamster, BHK-21 cells; method in brief: as §2
Yellow fever virus = assay: Antiviral activity against Yellow fever virus 17D infected in BHK21 cells assessed as inhibition of virus-induced cytopathogenicity after 3 to 4 days by MTT assay; type: functional, cell-based; conditions: BHK-21
[4] = test system: Mammalian orthoreovirus 1; assay: Antiviral activity against Reovirus 1 3651 ATCC VR-214 infected in BHK21 cells assessed as inhibition of virus-induced cytopathogenicity after 3 to 4 days by MTT assay; type: functional, organism-based; conditions: Mammalian orthoreovirus 1, 3651 ATCC VR-214, BHK-21; method in brief: as §1
[5] = Cytotoxicity against african green monkey Vero 76 cells after 48 to 96 hrs by MTT assay; type: cell-based; conditions: chlorocebus sabaeus
Coxsackievirus B5 = assay: Antiviral activity against Coxsackie virus type B5 Ohio-1 ATCC VR-29 infected in african green monkey Vero-76 cells assessed as reduction in viral plaque after 3 days by crystal violet staining; type: functional, organism-based; conditions: Enterovirus B, Ohio-1 ATCC VR-29, Vero 76, 72 h
Method in brief: (§3)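 Vero-76 monolayers (2×10^5 cells/well) infected for 2 h at 50–100 PFU/well. Unadsorbed virus removed. D-MEM with 1% inactivated FBS, 0.75% methylcellulose and serial compound dilutions added. Incubation at 37 °C for 3 days (CVB-5, HSV-1) or 5 days (RSV). Fixed and stained with 50% ethanol/0.8% crystal violet, then plaques counted. EC50 by linear regression versus untreated controls.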

Poliovirus 1 = assay: Antiviral activity against Polio virus type 1 strain sabin ATCC VR-1562 infected in african green monkey Vero-76 cells assessed as reduction in viral plaque after 2 days by crystal violet staining; type: functional, cell-based, Human poliovirus 1 strain Sabin; conditions: Enterovirus C, ATCC VR-1562, Vero 76, 48 h
[6] = Antiviral activity against Human respiratory syncytial virus A2 ATCC VR-1540 infected in african green monkey Vero-76 cells assessed as reduction in viral plaque after 5 days by crystal violet staining; type: functional, cell-based; conditions: ATCC VR-1540, Vero 76, 120 h; method in brief: as §3
[7] = test system: Vesicular stomatitis Indiana virus; assay: Antiviral activity against Vesicular stomatitis virus indiana ATCC VR-1540 infected in african green monkey Vero-76 cells assessed as reduction in viral plaque after 2 days by crystal violet staining; type: functional, organism-based; conditions: ATCC VR-1540, Vero 76, 48 h
Human alphaherpesvirus 1 = assay: Antiviral activity against Herpes simplex virus type 1 KOS ATCC VR-1493 infected in african green monkey Vero-76 cells assessed as reduction in viral plaque after 3 days by crystal violet staining; type: functional, organism-based; conditions: Human alphaherpesvirus 1, KOS ATCC VR1493, Vero 76, 72 h; method in brief: as §3
[8] = Cytotoxicity against human MT4 cells after 96 hrs by MTT assay; type: cell-based
Method in brief: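 Exponentially growing MT-4 cells seeded at 1×10^5 cells/mL in RPMI-1640 with 10% FBS and incubated with serial compound dilutions at 37 °C and 5% CO2. Viability measured by MTT after 96 h. CC50 by linear regression against untreated controls.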

[9] = test system: Human immunodeficiency virus 1; assay: Antiviral activity against HIV1 3B infected in human MT4 cells assessed as inhibition of virus-induced cytopathogenicity after 4 days by MTT assay; type: functional, organism-based; conditions: Human immunodeficiency virus 1, 3B, MT4, 96 h
Method in brief: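 MT-4 cells (1×10^4/well) in RPMI with serial compound dilutions, infected with HIV-1 IIIB at 100 CCID50 (m.o.i. 0.01). Viability measured by MTT after 4 days at 37 °C. EC50 for 50% protection from cytopathogenicity obtained by linear regression against untreated controls.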

SMILES	EC50 (Vaccinia virus)	EC50 [1]	CC50 [2]	CC50 [3]	EC50 (Yellow fever virus)	EC50 [4]	CC50 [5]	EC50 (Coxsackievirus B5)	EC50 (Poliovirus 1)	EC50 [6]	EC50 [7]	EC50 (Human alphaherpesvirus 1)	CC50 at 96 h [8]	EC50 [9]
O=[N+]([O-])c1ccc(-c2nc3cc(Cl)c(Cl)cc3[nH]2)cc1	0.1 µM													
O=[N+]([O-])c1ccc2[nH]c(-c3ccccc3)nc2c1		1.5 µM												
CC(=O)c1ccc2[nH]c(-c3ccccc3)nc2c1	> 100 µM	100 µM	> 100 µM	> 100 µM	> 100 µM	> 100 µM	> 100 µM	> 100 µM	> 100 µM	> 100 µM	> 100 µM	> 100 µM		
CC(=O)c1ccc2[nH]c(-c3ccc(Cl)cc3)nc2c1	> 100 µM	> 100 µM	> 100 µM	> 100 µM	> 100 µM	> 100 µM	> 100 µM	> 100 µM	> 100 µM	> 100 µM	> 100 µM	> 100 µM		
CC(=O)c1ccc2[nH]c(-c3ccc(C(F)(F)F)cc3)nc2c1	> 100 µM	15 µM	> 100 µM	> 100 µM	> 100 µM	> 100 µM	> 100 µM	> 100 µM	> 100 µM	> 100 µM	> 100 µM	> 100 µM		
C/C(=N\O)c1ccc2[nH]c(-c3ccccc3)nc2c1	> 100 µM	> 100 µM	> 100 µM	> 100 µM	> 100 µM	> 100 µM	> 100 µM	> 100 µM	> 100 µM	> 100 µM	> 100 µM	> 100 µM		
C/C(=N\O)c1ccc2[nH]c(-c3ccc(Cl)cc3)nc2c1		18 µM	37 µM	33 µM	> 33 µM								20 µM	> 20 µM
C/C(=N\O)c1ccc2[nH]c(-c3ccc(C(F)(F)F)cc3)nc2c1		> 55 µM	55 µM											
COc1ccc(-c2nc3cc(/C(C)=N/O)ccc3[nH]2)cc1	> 100 µM	> 44 µM	44 µM	44 µM	> 44 µM	> 100 µM	> 100 µM	> 100 µM	> 100 µM					
C/C(=N\NC(N)=O)c1ccc2[nH]c(-c3ccccc3)nc2c1	> 100 µM	50 µM	> 100 µM	> 100 µM	> 100 µM	> 100 µM	> 100 µM	> 100 µM	> 100 µM	> 100 µM	> 100 µM	> 100 µM		
C/C(=N\NC(N)=O)c1ccc2[nH]c(-c3ccc(Cl)cc3)nc2c1	> 100 µM	> 100 µM	> 100 µM	> 100 µM	> 100 µM	> 100 µM	> 100 µM	> 100 µM	> 100 µM	> 100 µM	> 100 µM	> 100 µM		
C/C(=N\NC(N)=O)c1ccc2[nH]c(-c3ccc(C(F)(F)F)cc3)nc2c1	> 100 µM	45 µM	> 100 µM	> 100 µM	> 100 µM	> 100 µM	> 100 µM	> 100 µM	> 100 µM	> 100 µM	> 100 µM	> 100 µM		
COc1ccc(-c2nc3cc(/C(C)=N/NC(N)=O)ccc3[nH]2)cc1		11 µM	25 µM											
COc1ccc(-c2nc3cc(/C(C)=N/NC(N)=O)ccc3n2C2CCCCC2)cc1		> 54 µM	54 µM											
C/C(=N\NC(N)=O)c1ccc2c(c1)nc(-c1ccccc1)n2C1CCCCC1	> 100 µM	> 100 µM	> 100 µM	> 100 µM	> 100 µM	> 100 µM	> 100 µM	> 100 µM	> 100 µM	> 100 µM	> 100 µM	> 100 µM		
C/C(=N\NC(N)=O)c1ccc2c(c1)nc(-c1ccc(Cl)cc1)n2C1CCCCC1	> 100 µM	> 100 µM	> 100 µM	> 100 µM	> 100 µM	> 100 µM	> 100 µM	> 100 µM	> 100 µM	> 100 µM	> 100 µM	> 100 µM		
C/C(=N\NC(N)=O)c1ccc2c(c1)nc(-c1ccc(C(F)(F)F)cc1)n2C1CCCCC1	> 100 µM	> 100 µM	> 100 µM	> 100 µM	> 100 µM	> 100 µM	> 100 µM	> 100 µM	> 100 µM	> 100 µM	> 100 µM			

SMILES	EC50 (Vaccinia virus)	EC50 [1]	CC50 [2]	CC50 [3]	EC50 (Yellow fever virus)	EC50 [4]	CC50 [5]	EC50 (Coxsackievirus B5)	EC50 (Poliovirus 1)	EC50 [6]	EC50 [7]	EC50 (Human alphaherpesvirus 1)	CC50 at 96 h [8]	EC50 [9]
C/C(=N\NC(N)=O)c1ccc2c(c1)nc(-c1ccoc1)n2C1CCCCC1		100 µM	> 100 µM											
C/C(=N\NC(N)=O)c1ccc2c(c1)nc(-c1ccccn1)n2C1CCCCC1	> 100 µM	> 100 µM	> 100 µM	> 100 µM	> 100 µM	> 100 µM	> 100 µM	> 100 µM	> 100 µM	> 100 µM	> 100 µM	> 100 µM		
C/C(=N\NC(N)=O)c1ccc2[nH]c(-c3ccoc3)nc2c1	> 100 µM	60 µM	> 100 µM	> 100 µM	> 100 µM	> 100 µM	> 100 µM	> 100 µM	> 100 µM	> 100 µM	> 100 µM	> 100 µM		
C/C(=N\NC(N)=O)c1ccc2[nH]c(C3CCCCC3)nc2c1	> 100 µM	44 µM	> 100 µM	> 100 µM	> 100 µM	> 100 µM	> 100 µM	> 100 µM	> 100 µM	> 100 µM	> 100 µM	> 100 µM		
Cc1cc2nc(-c3cccc4ccccc34)[nH]c2cc1C					6 µM									
Nc1ccc(-c2nc3cc(Cl)ccc3[nH]2)c2ccccc12					27 µM									
Nc1ccc(-c2nc3cc(Cl)c(Cl)cc3[nH]2)c2ccccc12					16 µM									
CC(=O)c1ccc2[nH]c(/C=C/c3ccc([N+](=O)[O-])cc3)nc2c1		1.7 µM												
CC(=O)Nc1ccc(/C=C/c2nc3cc(C(F)(F)F)ccc3[nH]2)cc1										1 µM				
Clc1ccc2c(c1)nc(Cn1nc3ccccc3n1)n2C[C@H]1CCCN2CCCCC12 (some centres undefined)										0.03 µM				
C[C@@]1(O)[C@H](O)[C@@H](CO)O[C@H]1n1ccc(N)nc1=O				> 100 µM		16 µM								
C[C@@]1(O)[C@H](O)[C@@H](CO)O[C@H]1n1cnc2c(=O)[nH]c(N)nc21 [2'-B-METHYL-GUANOSINE]		1.1 µM	> 10 µM	> 10 µM										
C#C[C@@]1(O)[C@H](O)[C@@H](CO)O[C@H]1n1ccc(N)nc1=O [2'-ETHYNYL-D-CYTIDINE]							> 100 µM	27 µM	23 µM					
O=c1cnn([C@@H]2O[C@H](CO)[C@@H](O)[C@H]2O)c(=O)[nH]1 [6-AZAURIDINE]							≥ 12.5 µM			1.2 µM				
Nc1nc2c(ncn2COCCO)c(=O)[nH]1 [ACYCLOVIR]							> 100 µM							
COc1c(C)c2c(c(O)c1C/C=C(\C)CCC(=O)O)C(=O)OC2 [MYCOPHENOLIC ACID]	1.5 µM						≥ 12.5 µM							

From ChEMBL document CHEMBL2034874, “5-acetyl-2-arylbenzimidazoles as antiviral agents. Part 4” (Eur J Med Chem, 2012)
